# High-throughput results: PubChem, NMMLSC
# MEKK2 mut-MEK5: signal of MEK5 binding to mutant human MEKK2 PB1 domain; percent response, % at 10 µM; bead flow cytometry, Alexa488-MEK5 binding to MEKK2 mutant; 290,000 compounds, 0.35% hits; AID 1530; in the data active = percent response above about 24%, passing the limit was not always enough
# MEKK3 PB1 HTS: raises or lowers MEK5 binding to the human MEKK3 PB1 domain. bead-based flow cytometry, Alexa488-MEK5 binding to MEKK3; actives lie on both sides; 0 = blocked by unlabeled MEK5, 100 = vehicle. binding response (% of control), % at 10 µM. 290,000 compounds, 1.4% hits. AID 1529. Q99759;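 active = binding response more than 3 SD above or below the average of its plate-row segment, actives on both sides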;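 note: Alexa488 bead fluorescence after subtracting the streptavidin-only scavenger bead signal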
# ABCB1 block: human ABCB1 inhibition, ABCG2 as counter-screen. P08183. CCRF-Adr cells, JC-1 efflux, flow cytometry. inhibition, % at 6.6 µM. 190,000 compounds, 0.067% hits. AID 1326; in the data active = inhibition above about 40%;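 note: 0% = vehicle and 100% = reference inhibitor; higher value means more JC-1 retained so stronger ABCB1 efflux block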
# Target sequence (P08183 whole entry, looked up): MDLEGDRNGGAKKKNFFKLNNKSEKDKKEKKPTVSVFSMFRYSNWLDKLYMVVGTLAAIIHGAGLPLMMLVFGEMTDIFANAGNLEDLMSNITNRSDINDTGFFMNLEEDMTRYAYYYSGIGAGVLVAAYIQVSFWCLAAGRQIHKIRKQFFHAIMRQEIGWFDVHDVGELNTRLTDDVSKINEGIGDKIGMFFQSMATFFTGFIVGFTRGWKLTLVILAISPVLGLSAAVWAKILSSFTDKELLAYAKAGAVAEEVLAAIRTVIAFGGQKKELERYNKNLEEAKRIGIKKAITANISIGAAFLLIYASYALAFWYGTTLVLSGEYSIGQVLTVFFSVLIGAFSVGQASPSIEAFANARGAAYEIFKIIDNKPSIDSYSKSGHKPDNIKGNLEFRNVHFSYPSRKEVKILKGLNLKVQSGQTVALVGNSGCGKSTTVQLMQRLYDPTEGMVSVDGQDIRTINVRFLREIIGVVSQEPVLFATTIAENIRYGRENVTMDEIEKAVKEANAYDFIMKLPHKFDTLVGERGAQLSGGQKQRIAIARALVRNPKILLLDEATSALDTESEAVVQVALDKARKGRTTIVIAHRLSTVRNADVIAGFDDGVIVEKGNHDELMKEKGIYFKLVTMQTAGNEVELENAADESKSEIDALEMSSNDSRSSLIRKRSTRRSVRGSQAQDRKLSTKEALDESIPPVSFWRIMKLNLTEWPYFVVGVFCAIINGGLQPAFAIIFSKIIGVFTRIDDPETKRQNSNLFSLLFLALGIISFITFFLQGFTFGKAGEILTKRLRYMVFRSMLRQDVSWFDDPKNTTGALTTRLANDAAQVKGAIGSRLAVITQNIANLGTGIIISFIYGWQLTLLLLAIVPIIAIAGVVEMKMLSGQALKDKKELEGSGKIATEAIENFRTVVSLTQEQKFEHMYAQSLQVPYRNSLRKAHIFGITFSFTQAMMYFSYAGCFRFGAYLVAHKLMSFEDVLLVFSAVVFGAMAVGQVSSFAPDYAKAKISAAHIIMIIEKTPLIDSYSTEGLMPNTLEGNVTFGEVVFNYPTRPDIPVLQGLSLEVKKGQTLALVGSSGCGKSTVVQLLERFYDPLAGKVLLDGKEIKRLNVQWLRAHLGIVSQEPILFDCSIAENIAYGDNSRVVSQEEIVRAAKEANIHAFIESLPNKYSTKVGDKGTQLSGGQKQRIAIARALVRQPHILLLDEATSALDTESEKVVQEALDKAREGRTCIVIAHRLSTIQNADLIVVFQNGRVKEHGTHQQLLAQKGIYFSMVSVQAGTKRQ
# ABCG2 block: human ABCG2 inhibition, ABCB1 as counter-screen; Q9UNQ0; IgMXP3 cells, JC-1 efflux, flow cytometry; inhibition, % at 6.6 µM; 190,000 compounds, 0.1% hits; AID 1325;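 active = inhibition above 80%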;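 note: 0% = DMSO and 100% = nicardipine control wells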
#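 Assay system – ABCG2 IgMXP3 and barcoded ABCB1 CCRF-Adr cell mix · Input – 3 million cells/mL in well · Reagent – JC-1 fluorescent substrate · Compound – single test compound dose, 6.6 µM final · Timing – 10 min exposure at 25 °C with rotation, no wash · Detection – flow cytometry of retained JC-1 fluorescence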
# MEKK2wt PB1 HTS: raises or lowers MEK5 binding to wildtype human MEKK2 PB1 domain; Q9Y2U5; binding response (% of control), % at 10 µM; 290,000 compounds, 1.1% hits; bead flow cytometry, Alexa488-MEK5 binding to MEKK2 WT; actives lie on both sides; in the data active = binding response below about 67% or above about 130%
# Efflux pump mplx: inhibitors of Candida antifungal efflux pumps expressed in yeast; 330,000 compounds, 0.44% hits; inhibition, % at 10 µM; S. cerevisiae Candida pump triplex, Nile Red efflux; AID 485275;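 active = plate passing quality check with inhibition over a set limit, or well fluorescence over plate mean plus 4 SD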;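 note: Nile Red retained in pooled yeast measured as flow cytometry median fluorescence; 0% = buffer negative control and 100% = Enniatin B positive control; higher means more Nile Red kept so more efflux inhibition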
# MEKK2wt confirm: raises or lowers MEK5 binding to wildtype human MEKK2, retest; shares compounds with MEKK3 PB1 HTS; bead flow cytometry, Alexa488-MEK5 binding to MEKK2 WT; actives lie on both sides; binding response (% of control), % at 10 µM; 5,900 compounds, 2.4% hits; AID 1892; in the data active = binding response below about 16% or above about 210%; inactive = in between
# MEKK2mut confirm: signal of MEK5 binding to mutant human MEKK2, retest. shares compounds with MEKK3 PB1 HTS. bead flow cytometry, Alexa488-MEK5 binding to MEKK2 mutant. percent response, % at 10 µM. 5,900 compounds, 2% hits. AID 1893; in the data active = percent response mostly above about 71%, no sharp cut-off; inactive = mostly below about 38%;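 note: higher means compound restores mutant binding toward wildtype level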
# MEKK3-MEK5 inh: confirmation of inhibitors of MEK5 binding to human MEKK3. shares compounds with MEKK3 PB1 HTS. bead flow cytometry, Alexa488-MEK5 binding to MEKK3; hits give low values. binding response (% of control), % at 10 µM. 5,900 compounds, 1.8% hits. AID 1894;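 active = binding response below 72% of control, or above a set upper limit, though filed actives all read lower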;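 note: 100% = DMSO only wells and 0% = binding blocked by excess unlabeled MEK5; lower values mean stronger disruption of MEK5 binding to MEKK3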
# Starred values were filed as active, the others as inactive; / = no result shown; [ ] = dose if it differs, or a comment. Sampled rows, rich in hits. Any-hit rate of the full collection: about 2.5%.
SMILES,MEKK2 mut-MEK5,MEKK3 PB1 HTS,ABCB1 block,ABCG2 block,MEKK2wt PB1 HTS,Efflux pump mplx,MEKK2wt confirm,MEKK2mut confirm,MEKK3-MEK5 inh
Cc1ccc(-c2nc(Nc3ccc(N4CCOCC4)cc3)c3ccccc3n2)cc1,8,102,/,/,133,0,/,/,/
CC(=O)Nc1nc(C)c(C(C)=O)s1,-16,2.0*[inhibitor],0,4,3.0*[inhibitor],0,106,8,105
CCN(C(=O)CSc1ncccc1C(=O)Oc1cccc([N+](=O)[O-])c1)c1cccc(C)c1,1,138*,8,57,107,0,101,1,104
CCN(CC)C(=S)Nc1ccc(OC)cc1,1,155*,0,1,113,0,103,2,104
CCN(CC)CCNC(=O)c1ccc(NC(=O)c2cn(-c3ccccc3)nc2-c2cccs2)cc1,49,107,0,-2,212*,0,212*,53,108
Clc1ccc(-c2csc3ncnc(Cl)c23)cc1,0,130*,0,9,104,0,104,8,104
Cc1nnc(Nc2ccccc2)n(N)c1=O,-21,0.0*[inhibitor],1,3,-1.0*[inhibitor],0,104,7,104
CCOc1ccc(OCCCCNCCN)cc1,/,/,0,3,/,0,/,/,/
COc1ccccc1CN1CCNC(=O)C1CC(=O)NCCC1=CCCCC1 (centres undefined),14,104,1,6,130,0,/,/,/
N#C/C(=C\c1ccccc1[N+](=O)[O-])C(=O)NC1CCCCC1,-17,40*[inhibitor],2,17,47*[inhibitor],0,97,-6,99
CC(=O)NS(=O)(=O)c1ccc(NC(=O)c2cc(-c3ccc(C)cc3)nc3ccccc23)cc1,5,105,0,7,94,0,/,/,/
O=C(CSc1ccc(-c2ccccn2)nn1)c1ccc(F)cc1,-1,117,1,5,107,0,/,/,/
Cc1ccc(C)c2nc3sc(C(=O)N4CCCc5ccccc54)c(N)c3cc12,/,/,13,14,/,0,/,/,/
CCOC(=O)C1=C(N)OC2=C(C(=O)CC(C)(C)C2)C1c1ccc(CC)s1 (centres undefined),-15,40*[inhibitor],1,3,41*[inhibitor],0,95,-4,102
O=C(NCCO)/C(=C\c1cccs1)NC(=O)c1cccs1,0,106,0,0,104,0,/,/,/
O=C(CCCn1ncn2c(cc3occc32)c1=O)NCc1ccccc1F,2,101,/,/,98,0,/,/,/
O=c1c2c(nc3nc(NCc4cccc5ccccc45)[nH]n13)CCC2,-1,94,-1,-4,97,0,/,/,/
O=C(NC(NC(=O)c1c(F)cccc1F)c1ccc([N+](=O)[O-])cc1)c1c(F)cccc1F,5,101,/,/,100,0,/,/,/
CSc1ccccc1C(=O)NC1CCSc2ccccc21 (centres undefined),0,104,/,/,99,0,/,/,/
COc1ccc(N2CCN(CCCNC(=O)CN3CCN(Cc4ccccc4C)C3=O)CC2)cc1,14,105,0,-1,143*,0,171,42,103
CCCC(CCC(=O)Nc1ccc(C(=O)OC)cc1)C(=O)O (centres undefined),13,125*,0,0,124,0,98,-3,101
Cc1nc(-n2nnc(CO)c2CO)nc2c1CCC2,4,138*,1,5,116,0,93,-3,100
